Source: publication PMC4701204 (Chemistry & biology, 2015)
“Also recorded” adds a separate entry of the source.

Experiments:
[1] = biological target: RAD52 1-209 (ssDNA binding domain) (Homo sapiens, UniProt P43351); experiment: Fluorescence polarization
[2] = biological target: T1, RAD52 1-209 undecamer ring (Homo sapiens, UniProt P43351); experiment: Light scattering of RAD52 1-209; assay type: biochemical
T1 sequence (P43351 1-209): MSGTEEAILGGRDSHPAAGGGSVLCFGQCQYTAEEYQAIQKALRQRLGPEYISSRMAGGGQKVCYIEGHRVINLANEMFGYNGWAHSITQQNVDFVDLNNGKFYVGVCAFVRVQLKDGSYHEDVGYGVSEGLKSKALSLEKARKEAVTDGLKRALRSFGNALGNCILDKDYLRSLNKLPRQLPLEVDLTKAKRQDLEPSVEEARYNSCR
How it was run: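 RAD52 1-209 (purified by a published method) incubated with or without test compound in 1 M or 0.15 M NaCl. Species sizes measured by light scattering. Buffer-only and compound-only controls included.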

[3] = system: VC8 cells (BRCA2 defective); experiment: Cell viability / proliferation; assay type: cell-based, Chinese hamster; details: 75 μM 6-OH-dopa
How it was run: (§1)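 Each BRCA-deficient line tested alongside its BRCA-proficient counterpart after single-concentration test compound (olaparib or siRNA in some panels). Relative viability reported as mean ± s.e.m. of triplicates, with two-tailed Student's t-test.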

RAD52-ssDNA complexes = RAD52-ssDNA complexes (Homo sapiens, UniProt P43351); experiment: Dissociation of pre-formed RAD52-ssDNA complexes; assay type: binding; details: 30 μM, FP measured 2 min after addition
How it was run: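 RAD52–ssDNA complexes pre-formed and equilibrated for 30 min before 30 μM test compound was added. FP read 2 min later against a DNA-only control, with mean ± s.d. of 3 independent experiments. Dissociation was also tested by EMSA on non-denaturing gels.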

NHEJ in U20S cells = experiment: NHEJ GFP reporter assay; assay type: cell-based; details: 5 μM
How it was run: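 NHEJ GFP reporter in U2OS cells, run with or without 5 μM test compound. Mean ± s.e.m. of two separate experiments, each in triplicate.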

ssDNA = experiment: Interaction of small molecule with ssDNA; assay type: binding; details: Supplementary Fig. 1
[4] = system: MDA-MB-436 cells complemented with BRCA1; experiment: eGFP-RAD52 foci formation after ionizing radiation; assay type: cell-based; details: MDA-MB-436 BRCA1 complemented
How it was run: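 BRCA1-complemented MDA-MB-436 cells expressing eGFP-RAD52 were given test compound, then ionizing radiation, with or without IR as control. Nuclei stained with DAPI. Cells with ≥5 eGFP-RAD52 foci counted as percent of total. Mean ± s.e.m. of 3 independent experiments.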

[5] = system: BRCA deficient cells (VC8, HCC1937); experiment: Annexin V staining; assay type: cell-based; details: BRCA deficient vs proficient cells
RecA = RecA (Escherichia coli, UniProt P0A7G6); experiment: Effect on RecA in vitro; assay type: biochemical; details: Supplementary Fig. 1
Sequence of RecA (P0A7G6 whole entry, species assumed): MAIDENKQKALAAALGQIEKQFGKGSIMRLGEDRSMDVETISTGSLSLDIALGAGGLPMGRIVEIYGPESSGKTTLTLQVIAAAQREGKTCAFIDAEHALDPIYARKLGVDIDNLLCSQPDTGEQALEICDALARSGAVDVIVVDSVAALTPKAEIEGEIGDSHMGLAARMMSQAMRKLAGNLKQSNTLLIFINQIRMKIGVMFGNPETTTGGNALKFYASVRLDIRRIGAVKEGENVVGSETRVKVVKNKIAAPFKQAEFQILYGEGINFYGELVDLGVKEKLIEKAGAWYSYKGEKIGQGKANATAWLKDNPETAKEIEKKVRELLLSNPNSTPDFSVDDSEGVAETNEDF

[6] = biological target: T1, RAD52 1-209 undecamer ring; experiment: Native gel electrophoresis of RAD52 1-209 composition; assay type: biochemical
AML patient cells = experiment: Clonogenic survival; assay type: cell-based
How it was run: (§2)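 Colony-forming survival of BRCA-deficient and BRCA-proficient leukemia patient cells after test compound or olaparib. Each data point pools cells from 3 different patients. Mean ± s.e.m. of 3 independent experiments.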

[7] = system: CAPAN-1 cells (BRCA2 defective); experiment: Cell viability / proliferation; assay type: cell-based; details: 10 μM 6-OH-dopa, 20 μM olaparib
How it was run: as §1

[8] = system: BRCA1 deficient CML patient cells; experiment: Clonogenic survival; assay type: cell-based
How it was run: as §2

RAD51 = RAD51 (Homo sapiens, UniProt Q06609); experiment: Fluorescence polarization; assay type: binding; details: in vitro, FP, 280 nM RAD51, 1 mM ATP
Sequence of RAD51 (Q06609 whole entry, species assumed): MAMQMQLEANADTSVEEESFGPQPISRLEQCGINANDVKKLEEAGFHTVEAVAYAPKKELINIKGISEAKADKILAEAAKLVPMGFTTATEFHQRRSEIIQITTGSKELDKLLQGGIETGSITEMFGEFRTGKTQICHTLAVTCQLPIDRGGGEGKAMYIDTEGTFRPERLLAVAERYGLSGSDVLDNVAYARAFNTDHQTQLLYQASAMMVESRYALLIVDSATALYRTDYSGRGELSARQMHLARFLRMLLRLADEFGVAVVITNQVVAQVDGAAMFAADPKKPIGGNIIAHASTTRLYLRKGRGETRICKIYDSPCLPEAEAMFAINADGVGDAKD
How it was run: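 Human RAD51 (280 nM) with 1 mM ATP, 10 nM FAM-labelled ssDNA and varied test compound in pH 7.5 Tris buffer (25 mM NaCl, 0.5 mM MgCl2, 1 mM DTT, 0.01% NP-40, 0.1 mg/mL BSA). Incubated 30 min at room temp, then fluorescence polarization read. Inhibition of ssDNA binding taken from FP.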

HR in U20S cells = experiment: HR GFP reporter assay; assay type: cell-based
[9] = system: MDA-MB-436 cells (BRCA1 deficient and BRCA1 complemented); experiment: Cell viability; assay type: cell-based; details: for Viability of BRCA1 deficient MDA-MB-436 cells: 3 day time course, 20 μM 6-OH-dopa
How it was run: as §1

[10] = system: HCC1937 cells (BRCA1 deficient); experiment: Cell viability; assay type: cell-based; details: 5 μM 6-OH-dopa
How it was run: as §1

RAD52 WT = biological target: T2, RAD52 WT (Homo sapiens, UniProt P43351); experiment: Fluorescence polarization; assay type: binding; details: for Inhibition of RAD52 ssDNA binding: in vitro, Supplementary Fig. 1
T2 sequence (P43351 1-418): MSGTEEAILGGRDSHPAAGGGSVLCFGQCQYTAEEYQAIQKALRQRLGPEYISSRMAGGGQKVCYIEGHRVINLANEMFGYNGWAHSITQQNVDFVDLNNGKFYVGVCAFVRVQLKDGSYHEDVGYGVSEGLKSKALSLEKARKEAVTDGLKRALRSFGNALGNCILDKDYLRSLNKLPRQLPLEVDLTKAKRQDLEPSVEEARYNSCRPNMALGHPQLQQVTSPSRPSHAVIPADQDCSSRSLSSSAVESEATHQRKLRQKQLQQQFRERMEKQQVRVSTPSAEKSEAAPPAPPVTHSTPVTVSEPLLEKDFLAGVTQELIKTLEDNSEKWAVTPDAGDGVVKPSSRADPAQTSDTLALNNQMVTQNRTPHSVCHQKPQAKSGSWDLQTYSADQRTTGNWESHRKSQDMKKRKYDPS

RAD52 = RAD52 (Homo sapiens, UniProt P43351); experiment: EMSA with excess ssDNA substrate; assay type: binding; details: 25 μM
How it was run: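 RAD52 binding to an excess of Cy3-labelled ssDNA substrate in the presence of 25 μM test compound. Complexes resolved by EMSA on a non-denaturing gel.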

[11] = system: BRCA deficient and proficient cell lines; experiment: Clonogenic survival assay; assay type: cell-based
How it was run: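 Clonogenic survival of BRCA-deficient and BRCA-proficient cell lines treated with test compound or olaparib. Mean ± s.e.m. of 3 independent experiments.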

HEK293T cells = experiment: eGFP-RAD52 foci formation after ionizing radiation; assay type: cell-based
How it was run: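 HEK293T cells expressing eGFP-RAD52 treated with test compound at several concentrations and exposed to ionizing radiation. DAPI-counterstained nuclei imaged, and the percent of cells with ≥ 5 eGFP-RAD52 foci scored. Values are average ± s.e.m. of 3 independent experiments; two-tailed Student's t-test.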

[12] = system: BCR-ABL transformed murine hematopoietic 32Dcl3 cells expressing eGFP-RAD52; experiment: eGFP-RAD52 foci formation after cisplatin; assay type: cell-based; details: cisplatin treated 32Dcl3 BCR-ABL cells
How it was run: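 Cells expressing eGFP-RAD52 pre-incubated with DMSO or test compound at several concentrations, then treated with cisplatin. Fraction of cells with eGFP-RAD52 foci scored by fluorescence microscopy. Values are mean ± s.e.m. of triplicates; two-tailed Student's t-test.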

SSA in U20S cells = experiment: SSA GFP reporter assay; assay type: cell-based; details: 5 μM
How it was run: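 U20S cells carrying an SSA reporter exposed to test compounds at 5 μM. RAD52 siRNA versus scrambled siRNA serves as pathway control, with knockdown checked by western blot. Values are mean ± s.e.m. of triplicates, some from 3 separate experiments; two-tailed Student's t-test.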

MDA-MB-436 cells = experiment: γH2AX foci; assay type: cell-based; details: more pronounced in BRCA deficient cells
light scattering [13] = biological target: the molecule itself; experiment: light scattering
light scattering [14] = biological target: the molecule itself; experiment: light scattering; remark: listed apart in the source
native gel or EMSA = biological target: the molecule itself; experiment: native gel or EMSA

`NC(Cc1cc(O)c(O)cc1O)C(=O)O` (racemic) [6-OH-dopa, 6-hydroxy-DL-dopa] was tested, and the IC50 [1] was 1600 nM, the “Size of RAD52 1-209 species produced” value ([2]; high salt (1 M NaCl)) was 48.3 kDa and the “Size of RAD52 1-209 species produced” value ([2]; low salt (0.15 M NaCl)) was 48.3 kDa. The “Undecamers (270 kDa) converted into dimers (48.3 kDa)” value ([2]; low salt (0.15 M NaCl)) was 100%, the “Proliferation of VC8 cells” value [3] was “selectively halted the proliferation” and the “Dissociation of pre-formed RAD52-ssDNA complexes” value (RAD52-ssDNA complexes) was “fully dissociated RAD52-ssDNA complexes”. For the same molecule, the “Effect on NHEJ” value (NHEJ in U20S cells) was “only slightly inhibited NHEJ”, the “Interaction with ssDNA” value (ssDNA) was “does not interact with ssDNA” and the eGFP-RAD52 foci [4] was “inhibited eGFP-RAD52 foci”. The “Apoptosis indicated by annexin V staining” value [5] was “specifically increased apoptosis”, the “Effect on RecA” value (RecA) was “very little effect” and the “Effect on RAD52 1-209 composition” value [6] was “dissociates RAD52 complexes”. For the same molecule, the “Colony formation by AML patient cells expressing normal levels of BRCA1/2” value (AML patient cells) was “little effects”, the “Proliferation of CAPAN-1 cells” value [7] was “selectively halted the proliferation” and the “Survival of BRCA1 deficient CML patient cells” value [8] was “significant reduction in the survival”. The “Effect on RAD51” value (RAD51) was “little or no effect; also recorded: no effect”, the “Effect on HR when RAD52 was suppressed” value (HR in U20S cells; RAD52 siRNA) was “had no effect on HR” and the “Effect on HR” value (HR in U20S cells; U20S cells, 5 μM) was “little or no reduction in HR”. The “Viability of BRCA1 deficient MDA-MB-436 cells” value [9] was “nearly identical reduction in viability”, the “Viability of BRCA1 deficient MDA-MB-436 cells when RAD52 expression was suppressed” value ([9]; RAD52 siRNA) was “lost its ability to significantly reduce the viability” and the “Viability of HCC1937 cells” value [10] was “selectively reduced the viability”. The IC50 (RAD52 WT) was 1100 nM, the “Percent lower IC50 for RAD52 WT compared to RAD52 1-209” value (RAD52 WT) was 31% and the “Inhibition of RAD52 in the presence of ~100-fold excess of ssDNA substrate” value (RAD52) was “continued to inhibit RAD52”. For the same molecule, the “Clonogenic survival of BRCA deficient cell lines” value [11] was “inhibited the survival”, the “Clonogenic survival of BRCA proficient cells” value ([11]; at the given doses) was “little or no effect” and the eGFP-RAD52 foci (HEK293T cells) was “decreased the number of eGFP-RAD52 foci in a dose dependent manner”. For the same molecule, the eGFP-RAD52 foci formation [12] was “suppressed eGFP-RAD52 foci formation in a dose dependent manner”, the “Effect on SSA” value (SSA in U20S cells) was “consistently inhibited SSA” and the “DNA damage indicated by γH2AX foci” value (MDA-MB-436 cells) was “substantial increase in DNA damage”.

For `NC(Cc1ccccc1O)C(=O)O` (racemic) [DL-o-tyrosine, reference compound], the “Effect on RAD52 1-209 composition” value [6] was “had no effect on RAD52 1-209 composition” and the “Inhibition of RAD52 ssDNA binding” value (RAD52 WT) was “failed to inhibit RAD52”.

In the case of `N[C@H](C(=O)O)[C@H](O)c1ccc(O)c(O)c1` [L-DOPS, reference compound], the “Inhibition of RAD52 ssDNA binding” value (RAD52 WT) is reported as “failed to inhibit” and the “Effect on SSA” value (SSA in U20S cells) is reported as “failed to inhibit SSA”.

`O=C(c1cc(Cc2n[nH]c(=O)c3ccccc23)ccc1F)N1CCN(C(=O)C2CC2)CC1` [olaparib, reference compound] was tested, and the “Colony formation by AML patient cells expressing normal levels of BRCA1/2” value (AML patient cells) was “little effects” and the “Viability of BRCA1 deficient MDA-MB-436 cells” value [9] was “selectively reduced the viability”.

B1: RAD52 1-209 (RAD52 ssDNA binding domain, residues 1-209) (domain or fragment, human, UniProt P43351 1-209, looked up)
chain: MSGTEEAILGGRDSHPAAGGGSVLCFGQCQYTAEEYQAIQKALRQRLGPEYISSRMAGGGQKVCYIEGHRVINLANEMFGYNGWAHSITQQNVDFVDLNNGKFYVGVCAFVRVQLKDGSYHEDVGYGVSEGLKSKALSLEKARKEAVTDGLKRALRSFGNALGNCILDKDYLRSLNKLPRQLPLEVDLTKAKRQDLEPSVEEARYNSCR
With B1 the “stoichiometry N” value (light scattering [13]) was 2 and the “stoichiometry N” value (light scattering [14]) was 11.

B2: RAD52 WT (wild-type, full-length RAD52, Histidine-tagged) (natural protein, human, UniProt P43351 1-418, looked up)
chain: MSGTEEAILGGRDSHPAAGGGSVLCFGQCQYTAEEYQAIQKALRQRLGPEYISSRMAGGGQKVCYIEGHRVINLANEMFGYNGWAHSITQQNVDFVDLNNGKFYVGVCAFVRVQLKDGSYHEDVGYGVSEGLKSKALSLEKARKEAVTDGLKRALRSFGNALGNCILDKDYLRSLNKLPRQLPLEVDLTKAKRQDLEPSVEEARYNSCRPNMALGHPQLQQVTSPSRPSHAVIPADQDCSSRSLSSSAVESEATHQRKLRQKQLQQQFRERMEKQQVRVSTPSAEKSEAAPPAPPVTHSTPVTVSEPLLEKDFLAGVTQELIKTLEDNSEKWAVTPDAGDGVVKPSSRADPAQTSDTLALNNQMVTQNRTPHSVCHQKPQAKSGSWDLQTYSADQRTTGNWESHRKSQDMKKRKYDPS
B2 was tested, and the “stoichiometry N” value (native gel or EMSA) was 14.
